The results in this text go back to ChEMBL document CHEMBL1156006, “Potent and cellularly active 4-aminoimidazole inhibitors of cyclin-dependent kinase 5/p25 for the treatment of Alzheimer's disease” (Bioorg Med Chem Lett, 2009).

Data set [1] deals with T1, Cyclin-dependent kinase 5/CDK5 activator 1 (Homo sapiens, UniProt Q00535). The data set can be described thus: Inhibition of CDK5/p25 by scintillation proximity assay. The format is protein-complex assay. On the technique in general: SPA uses beads or plates that emit light when radiolabelled molecules are held near them.
T1 sequence (Q00535 whole entry): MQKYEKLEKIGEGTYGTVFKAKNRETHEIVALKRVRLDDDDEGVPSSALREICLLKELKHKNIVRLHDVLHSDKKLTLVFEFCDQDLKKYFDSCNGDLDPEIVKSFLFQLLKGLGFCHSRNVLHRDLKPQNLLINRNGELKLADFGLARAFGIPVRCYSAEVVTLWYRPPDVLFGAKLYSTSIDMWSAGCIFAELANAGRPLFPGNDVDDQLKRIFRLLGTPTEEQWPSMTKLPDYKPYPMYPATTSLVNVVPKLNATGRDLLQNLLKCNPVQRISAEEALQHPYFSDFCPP
T1 sequence (Q15078 whole entry, further chain): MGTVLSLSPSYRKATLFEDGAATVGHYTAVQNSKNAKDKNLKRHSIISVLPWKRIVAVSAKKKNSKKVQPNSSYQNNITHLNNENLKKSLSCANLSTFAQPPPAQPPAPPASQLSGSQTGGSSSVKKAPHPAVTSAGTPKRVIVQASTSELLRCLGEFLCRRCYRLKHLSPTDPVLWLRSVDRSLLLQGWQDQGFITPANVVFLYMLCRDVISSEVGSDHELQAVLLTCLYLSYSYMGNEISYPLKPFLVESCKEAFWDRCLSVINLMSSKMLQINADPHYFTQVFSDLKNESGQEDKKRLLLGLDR
The target of data set [2] is T1, Cyclin-dependent kinase 5/CDK5 activator 1. The data set can be described thus: Inhibition of human CDK5/p25 expressed in CHO cells after 2 hrs by whole cell assay. Format: cell-based. In a few lines: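 The cell line carries doxycycline-regulated CDK5, p25 and tau transgenes and was kept uninduced in doxycycline medium. Expression was induced by removing doxycycline for 24 h. Cells were then treated with compound for 2 h and lysed. Phosphorylated tau was measured in detergent-soluble extracts by AlphaLISA.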

A short description of data set [3]: Selectivity ratio, IC50 for CDK2/cyclin E over IC50 for CDK5/p25.
The nature of data set [4]: Selectivity ratio, IC50 for human CDK5/p25 by whole cell assay over IC50 for CDK5/p25.
Data set [5] addresses Mitogen-activated protein kinase 1 (Homo sapiens) (UniProt P28482). In words: Inhibition of MAPK1/ERK2 at 1 uM by scintillation proximity assay.
Data set [6] concerns the target T2, Cyclin-dependent kinase 2/cyclin A (Homo sapiens) (UniProt P24941+P20248+P78396). The data set can be described thus: Inhibition of CDK2/cyclin A at 10 uM by scintillation proximity assay. Format: protein-complex assay.
The target of data set [7] is T2, Cyclin-dependent kinase 2/cyclin A (Homo sapiens). In words: Inhibition of CDK2/cyclin A at 1 uM by scintillation proximity assay. Format: protein-complex assay.
The target of data set [8] is Mitogen-activated protein kinase 1 (Homo sapiens) (UniProt P28482). In words: Inhibition of MAPK1/ERK2 at 10 uM by scintillation proximity assay. In a few lines:
(§1)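 Single-concentration profiling by scintillation proximity assay across a 20-kinase panel, including AMPK, GSK3b, MAPK1 and PHK. Compound was tested at 10, with ATP at the Km of each kinase.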

In data set [9] the target is Dual specificity protein kinase CLK1 (Homo sapiens) (UniProt P49759). The data set can be described thus: Inhibition of CLK1 at 1 uM by scintillation proximity assay.
Dual specificity protein kinase CLK1 (Homo sapiens), sequence (P49759 whole entry, looked up, canonical isoform): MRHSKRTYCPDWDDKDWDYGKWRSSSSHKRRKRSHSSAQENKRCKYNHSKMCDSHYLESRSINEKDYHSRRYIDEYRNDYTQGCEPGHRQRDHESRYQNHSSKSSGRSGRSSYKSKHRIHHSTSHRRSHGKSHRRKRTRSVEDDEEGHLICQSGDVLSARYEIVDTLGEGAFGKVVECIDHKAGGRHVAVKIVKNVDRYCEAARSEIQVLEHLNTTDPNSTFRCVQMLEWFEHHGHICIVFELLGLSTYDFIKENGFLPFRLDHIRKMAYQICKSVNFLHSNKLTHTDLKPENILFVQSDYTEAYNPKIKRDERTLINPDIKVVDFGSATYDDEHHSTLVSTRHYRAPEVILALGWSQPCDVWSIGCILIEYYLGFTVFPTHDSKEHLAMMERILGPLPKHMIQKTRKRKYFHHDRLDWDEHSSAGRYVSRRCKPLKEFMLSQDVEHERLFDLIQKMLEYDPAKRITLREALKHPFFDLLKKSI
Data set [10] addresses Glycogen synthase kinase-3 beta (Homo sapiens) (UniProt P49841). In words: Inhibition of GSK3-beta at 1 uM by scintillation proximity assay.
The target in data set [11] is Casein kinase I isoform delta (Homo sapiens) (UniProt P48730). The data set can be described thus: Inhibition of CK1delta at 1 uM by scintillation proximity assay.
Casein kinase I isoform delta (Homo sapiens), sequence (P48730 whole entry, looked up, canonical isoform): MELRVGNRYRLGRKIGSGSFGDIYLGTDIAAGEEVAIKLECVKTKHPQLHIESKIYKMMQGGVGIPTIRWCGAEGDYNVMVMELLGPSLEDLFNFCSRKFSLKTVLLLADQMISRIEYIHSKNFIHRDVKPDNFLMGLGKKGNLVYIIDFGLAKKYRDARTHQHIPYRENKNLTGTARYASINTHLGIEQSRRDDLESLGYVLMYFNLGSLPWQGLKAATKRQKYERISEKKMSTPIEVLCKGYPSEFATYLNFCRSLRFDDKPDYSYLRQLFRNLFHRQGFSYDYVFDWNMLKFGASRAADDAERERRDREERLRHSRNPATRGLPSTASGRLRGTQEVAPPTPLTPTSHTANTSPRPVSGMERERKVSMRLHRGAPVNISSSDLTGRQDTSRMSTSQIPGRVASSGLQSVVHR
The target of data set [12] is Dual specificity protein kinase CLK1 (Homo sapiens) (UniProt P49759). In words: Inhibition of CLK1 at 10 uM by scintillation proximity assay.
Data set [13] has as its target Casein kinase I isoform delta (Homo sapiens) (UniProt P48730). In words: Inhibition of CK1delta at 10 uM by scintillation proximity assay.
In data set [14] the target is Glycogen synthase kinase-3 beta (Homo sapiens) (UniProt P49841). The data set can be described thus: Inhibition of GSK3-beta at 10 uM by scintillation proximity assay. Summed up: as §1
Glycogen synthase kinase-3 beta (Homo sapiens), sequence (P49841 whole entry, looked up, canonical isoform): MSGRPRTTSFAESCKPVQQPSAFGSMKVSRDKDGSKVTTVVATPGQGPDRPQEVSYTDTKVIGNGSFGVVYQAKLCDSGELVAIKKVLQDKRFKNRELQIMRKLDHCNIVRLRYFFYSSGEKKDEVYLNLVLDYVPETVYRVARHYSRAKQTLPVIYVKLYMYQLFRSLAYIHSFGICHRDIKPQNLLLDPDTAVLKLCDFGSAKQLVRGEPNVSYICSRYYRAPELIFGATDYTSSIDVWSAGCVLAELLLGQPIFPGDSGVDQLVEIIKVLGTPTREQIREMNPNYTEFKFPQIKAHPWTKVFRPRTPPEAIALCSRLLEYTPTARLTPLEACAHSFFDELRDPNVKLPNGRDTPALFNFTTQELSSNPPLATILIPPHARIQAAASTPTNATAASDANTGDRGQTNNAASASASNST
Data set [15] in a line: Apparent permeability from basolateral to apical side in human Caco-2 cells. In general terms: Caco-2 monolayers are a common model of the intestinal barrier.
Data set [16] is described as follows: Apparent permeability from apical to basolateral side in human Caco-2 cells.
Data set [17] can be described thus: Inhibition of AMPK at 10 uM by scintillation proximity assay. Summed up: as §1
Data set [18] can be described thus: Inhibition of PHK at 10 uM by scintillation proximity assay. In a few lines: as §1
Data set [19] in a line: Drug level in FV/B mouse brain at 2 mg/kg, sc after 1 hr. Format: ADME, organism-based. Details: dose 2 mg/kg, route subcutaneous. Conditions: read-out: Drug uptake.
Data set [20] can be described thus: Ratio of drug level from brain to plasma in FV/B mouse at 2 mg/kg, sc after 1 hr.
Data set [21] in a line: Plasma concentration in FV/B mouse at 2 mg/kg, sc after 1 hr. Format: ADME, organism-based. Details: dose 2 mg/kg, route subcutaneous.
Data set [22] in a line: Ratio of drug level from brain to plasma in MDR1A/1B knockout mouse at 2 mg/kg, sc after 1 hr.
A short description of data set [23]: Drug level in MDR1A/1B knockout mouse brain at 2 mg/kg, sc after 1 hr. Also on record: dose 2 mg/kg, route subcutaneous. Format: ADME, organism-based. The following applies: read-out: Drug uptake.
Data set [24] is described as follows: Plasma concentration in MDR1A/1B knockout mouse at 2 mg/kg, sc after 1 hr. The format is ADME, organism-based. Also on record: dose 2 mg/kg, route subcutaneous.

Mitogen-activated protein kinase 1 (Homo sapiens), sequence (P28482 whole entry): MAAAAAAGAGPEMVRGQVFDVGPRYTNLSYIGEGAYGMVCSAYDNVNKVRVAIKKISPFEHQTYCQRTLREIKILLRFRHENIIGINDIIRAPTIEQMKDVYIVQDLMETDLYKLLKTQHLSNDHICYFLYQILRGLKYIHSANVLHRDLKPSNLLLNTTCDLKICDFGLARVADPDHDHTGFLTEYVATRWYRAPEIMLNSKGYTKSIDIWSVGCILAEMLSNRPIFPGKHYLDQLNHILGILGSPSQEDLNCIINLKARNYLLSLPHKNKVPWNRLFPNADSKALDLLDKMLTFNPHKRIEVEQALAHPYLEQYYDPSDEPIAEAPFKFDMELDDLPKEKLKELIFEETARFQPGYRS

What is called IC50 is the point on the concentration scale where inhibition reaches its midpoint. High values mean weaker potency, low ones greater potency. In turn, `COc1ccc(CC(=O)Nc2cn(C3CCCCC3)cn2)cc1` came in with an IC50 in data set [1] of 748 nM.

Consider `O=C(Cc1cccc2ccccc12)Nc1cn([C@H]2C[C@@H](NC(=O)c3cccc(Cl)n3)C2)cn1`, for which the figures for the IC50 in [2] and in [1] were 673 nM and 6 nM, respectively. Besides, the values for the Ratio IC50 in data set [3] and in data set [4] were 34 and 100, respectively.

For orientation: inhibition means the relative decrease from the control value, in per cent. Take `COc1ccc(CC(=O)Nc2cn([C@H]3C[C@@H](NC(C)=O)C3)cn2)cc1`: the Ratio IC50 in data set [3] came out at 7. Moreover, the inhibition is 47% in data set [5]; 101% in data set [6]; 94% in data set [7]; 89% in data set [8]; 55% in [9]; 94% in [10]. Also, the inhibition in [11] amounted to 7%; in data set [12] it was 92%; in [13] it was 39%; in data set [14] it was 100%. This compound also registered a half-inhibitory concentration (IC50) in data set [1] of 9 nM.

Take `NC(=O)[C@H]1C[C@@H](n2cnc(NC(=O)Cc3cccc4ccccc34)c2)C1`: the Ratio IC50 in data set [3] worked out at 2. This compound gave an IC50 in data set [1] of 391 nM.

On to `O=C(Cc1cccc2ccccc12)Nc1cn([C@H]2C[C@@H](NC(=O)c3cccnc3)C2)cn1`, for which the half-maximal inhibitory concentration (IC50) in [2] is more than 30000 nM; in data set [1], 46 nM. Moreover, the Ratio IC50 in data set [3] stood at 15.

Regarding `CC(=O)N(C)[C@H]1C[C@@H](n2cnc(NC(=O)Cc3cccc4ccccc34)c2)C1`, the Ratio IC50 in data set [3] was determined as 15. For the same compound, half-maximal inhibition in data set [1] (IC50) required 107 nM.

In data set [1], `O=C(Cc1ccccc1)Nc1cn(C2CCC2)cn1` showed a concentration for half-maximal inhibition (IC50) of 500 nM.

In the case of `COc1ccc(CC(=O)Nc2cn([C@H]3C[C@H](O)C3)cn2)cc1`, in [3], the Ratio IC50 turned out to be 0.7. In data set [1], this compound returned an IC50 of 1090 nM.

On to `COc1ccc(CC(=O)Nc2cn([C@H]3C[C@@H](NS(C)(=O)=O)C3)cn2)cc1`, for which the Ratio IC50 in data set [3] stood at 6. In addition, the IC50 in data set [1] amounted to 178 nM.

`O=C(Cc1cccc2ccccc12)Nc1cn([C@H]2C[C@@H](NC(=O)c3ccncc3)C2)cn1`: the Ratio IC50 in [3] turned out to be 11. The same compound came in with an IC50 in [1] of 28 nM.

For the compound `O=C(Cc1ccccc1)Nc1ncc(C2CCC2)s1`, in data set [3], the Ratio IC50 was 1.5. The IC50 in data set [1] is 64 nM.

What is called Papp B→A is how fast a substance crosses the layer from the basolateral side. As a reminder, the Papp A→B is the apparent permeability from the apical to the basolateral side of a cell layer. Take `O=C(Cc1cccc2ccccc12)Nc1cn([C@H]2C[C@@H](NC(=O)c3ccccn3)C2)cn1`: the 50% inhibitory concentration (IC50) in [2] is 1300 nM; in [1], 14 nM. Further, the Ratio IC50 in data set [3] stood at 20. For the same compound, in [15], the Papp B→A is 21 ×10⁻⁶ cm/s. The Papp A→B in data set [16] was found to be 26 ×10⁻⁶ cm/s.

`COc1ccc(CC(=O)Nc2cn([C@H]3C[C@@H](O)C3)cn2)cc1`: the Ratio IC50 in [3] stood at 0.7. The compound also showed an IC50 in [1] of 95 nM.

For the compound `COc1ccc(CC(=O)Nc2cn(C3CCCC3)cn2)cc1`, in [1], the IC50 came to 154 nM.

For `COc1ccc(CC(=O)Nc2cn(C3CCC3)cn2)cc1`, the inhibition in [17] came out at 48%; in [18], 32%; in data set [14] it was 34%. Moreover, in data set [1], inhibition was half-maximal at 145 nM (IC50).

In [1], `O=C(Cc1cccc2ccccc12)Nc1cn(C2CCC2)cn1` returned a 50% inhibitory concentration (IC50) of 46 nM.

Compound `COc1ccc(CC(=O)Nc2cn(Cc3ccccc3)cn2)cc1` had a half-maximal inhibitory concentration (IC50) in data set [1] of 8640 nM.

As for `COc1ccc(CC(=O)Nc2cn(C)cn2)cc1`, the IC50 in [1] was more than 10000 nM.

For the compound `CC(=O)N[C@H]1C[C@@H](n2cnc(NC(=O)Cc3cccc4ccccc34)c2)C1`, the figures for the IC50 in data set [2] and in data set [1] were more than 30000 nM and 8 nM, respectively. Also, the Ratio IC50 in [3] came out at 17. Also, in [15], the basolateral-to-apical permeability (Papp B→A) is 17.5 ×10⁻⁶ cm/s. In addition, in [16], the Papp A→B was 1.5 ×10⁻⁶ cm/s.

Regarding `COc1ccc(CC(=O)Nc2cn([C@H]3C[C@H](C(=O)OC)C3)cn2)cc1`, in [3], the Ratio IC50 was 0.2. Also, it took 4380 nM to reach half-maximal inhibition in data set [1] (IC50).

What is called Kp is tissue or fluid exposure divided by exposure in the circulation. Consider `Cc1cccc(C(=O)N[C@H]2C[C@@H](n3cnc(NC(=O)Cc4cccc5ccccc45)c3)C2)n1`, for which the values for the IC50 in [2] and in [1] were 230 nM and 6 nM, respectively. Further, the concentration at 1 h in data set [19] was 34 ng/g; in data set [21], 280 ng/mL; in [23], 383 ng/g; in [24], 336 ng/mL. In addition, the Kp at 1 h in data set [20] was 0.12; in [22], 1.1.

As for `COc1ccc(CC(=O)Nc2cn(C3CC3)cn2)cc1`, half-maximal inhibition in data set [1] (IC50) was put at 814 nM.

`COc1ccc(CC(=O)Nc2cn(C(C)C)cn2)cc1`: in data set [1], it took 425 nM to reach half-maximal inhibition (IC50).

Consider `COc1ccc(CC(=O)Nc2cn([C@H]3C[C@@H](C(=O)OC)C3)cn2)cc1`, for which the Ratio IC50 in [3] turned out to be 0.7. In data set [1], the concentration for half-maximal inhibition (IC50) amounted to 145 nM.
